Results taken from ChEMBL document CHEMBL4665864, “Indole acrylonitriles as potential anti-hyperglycemic agents: Synthesis, α-glucosidase inhibitory activity and molecular docking studies” (Bioorg Med Chem, 2020).

Test: Inhibition of Saccharomyces cerevisiae alpha-glucosidase using p-nitrophenyl-alpha-D-glucopyranoside as substrate preincubated with enzyme for 5 mins followed by substrate addition and measured after 30 mins by microplate reader analysis
Settings: not given; call rule not given here
In short: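 Yeast enzyme solution 2.5 U mL-1 and p-NPG made up in 0.07 M phosphate buffer, pH 6.8. Enzyme, buffer and test compound preincubated 5 min at 37 °C, then 10 mM p-NPG stock added and incubated 30 min at 37 °C. Reaction stopped with 0.2 M Na2CO3, p-nitrophenol read at 405 nm. Percent inhibition taken against buffer-only control; IC50 from dose-response curves of compounds giving ≥50% inhibition.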

Structure (SMILES) | IC50
N#C/C(=C\c1ccc2ccccc2c1)C(=O)c1c[nH]c2ccccc12 | Not Active
N#C/C(=C\c1ccc(Cl)cc1)C(=O)c1c[nH]c2ccccc12 | Not Active
COc1ccc(/C=C(\C#N)C(=O)c2c[nH]c3ccccc23)c(F)c1 | Not Active
CN(C)c1ccc(/C=C(\C#N)C(=O)c2c[nH]c3ccccc23)cc1 | Not Active
N#C/C(=C\c1ccc(-c2ccccc2)cc1)C(=O)c1c[nH]c2ccccc12 | Not Active
Cc1ccccc1/C=C(\C#N)C(=O)c1c[nH]c2ccccc12 | Not Active
N#C/C(=C\c1c(Cl)cccc1Cl)C(=O)c1c[nH]c2ccccc12 | Not Active
N#C/C(=C\c1ccco1)C(=O)c1c[nH]c2ccccc12 | Not Active

Further lines, results first:

IC50 | Structure (SMILES)
Not Active | N#C/C(=C\c1cccc([N+](=O)[O-])c1)C(=O)c1c[nH]c2ccccc12
Not Active | N#C/C(=C\c1cccc(OCc2ccccc2)c1)C(=O)c1c[nH]c2ccccc12
Not Active | N#C/C(=C\c1cccnc1)C(=O)c1c[nH]c2ccccc12
Not Active | N#C/C(=C\c1ccncc1)C(=O)c1c[nH]c2ccccc12
Not Active | N#C/C(=C\c1cc(Cl)cc(Cl)c1O)C(=O)c1c[nH]c2ccccc12
Not Active | N#C/C(=C\c1ccc(OCc2ccccc2)cc1)C(=O)c1c[nH]c2ccccc12

Same assay, conditions: read-out: IC50

Structure (SMILES) | IC50 [nM]
N#C/C(=C\c1ccc([N+](=O)[O-])cc1)C(=O)c1c[nH]c2ccccc12 | 880
COc1cc(/C=C(\C#N)C(=O)c2c[nH]c3ccccc23)cc(OC)c1Br | 530
N#C/C(=C\c1cccc2ccccc12)C(=O)c1c[nH]c2ccccc12 | 600
COc1ccc(/C=C(\C#N)C(=O)c2c[nH]c3ccccc23)cc1OCc1ccccc1 | 1020
N#C/C(=C\c1ccc2ccc3cccc4ccc1c2c34)C(=O)c1c[nH]c2ccccc12 | 1360

The next lines start with the values.

IC50 [nM] | Structure (SMILES)
950 | COc1cccc(/C=C(\C#N)C(=O)c2c[nH]c3ccccc23)c1Cl
1190 | N#C/C(=C\c1ccccc1OCc1ccccc1)C(=O)c1c[nH]c2ccccc12
2910 | C[C@H]1O[C@H](O[C@H]2[C@H](O)[C@@H](O)[C@@H](O[C@H]3[C@H](O)[C@@H](O)C(O)O[C@@H]3CO)O[C@@H]2CO)[C@H](O)[C@@H](O)[C@@H]1N[C@H]1C=C(CO)[C@@H](O)[C@H](O)[C@H]1O (some centres not stated) [ACARBOSE]
